# Yeast life ext – extends the lifespan of yeast | actives 0.68% (n = 130,000) | inhibition of the nicotinamide effect, % at 10 µM | S. cerevisiae growth with nicotinamide, OD615; deaD strain in restrictive glucose medium;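 active = inhibition above a set limit, placed 3 SD over the median of all compounds, cut at about 26% in these data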;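 also: 0% = nicotinamide-treated wells and 100% = cells grown without nicotinamide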
#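 assay system = DeaD-strain S. cerevisiae | buffer or medium = restrictive glucose medium | reagent = 1.5 mM nicotinamide | compound = 10 µM single point, 0.25% DMSO | incubation = 48 h compound exposure at 30 °C, humidified | signal = OD615 measurement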
# INS promoter inh – TRM-6 insulin promoter activity inhibition; TRM-6 cells, insulin promoter-eGFP reporter, imaging; reporter expression induced with tamoxifen; inhibition, % at 2 µM; actives 0.9% (n = 130,000); AID 1273;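 active = inhibition above the mean plus 3 SD, with well images judged a real hit on visual review, cut at about 60% in these data, passing the limit was not always enough; inconclusive = inhibition over the cutoff but images rejected on review; inactive = inhibition not above the cutoff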
# BB579 growth dn – yeast BB579 growth reduction in restrictive medium; S. cerevisiae BB579 growth, OD615, 48 h; inhibition, % at 10 µM; actives 0.51% (n = 140,000); AID 804;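 active = inhibition above a set limit, 3 SD over the mean compound inhibition, cut at about 44% in these data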
#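 Test system: S. cerevisiae DeaD strain BB579 yeast; Medium: restrictive CSMM-D medium; Compound: one dose, 10 µM compound with 0.25% DMSO; Incubation: 4 h cell preincubation, 48 h compound exposure, 30 °C humidified; Signal: OD at 615 nm; Benchmarks: amphotericin B at 10 µg/mL as positive control.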
# Measles CPE – protection of cells from measles virus. Measles virus-infected cells, CPE protection, absorbance. protection (pct of control), % at 4 µM. actives 1.5% (n = 140,000); in the data active = protection mostly above about 24%, no sharp cut-off; inactive = mostly below about 26%
# MDM2 E3 inh – Mdm2 E3 ligase (human) inhibition. Q00987. cell-based MDM2 ubiquitination luciferase reporter, 2 h; 0 = plate control, 100 = twice control, blank-subtracted. signal enhancement, % at 5 µM. actives 0.11% (n = 210,000). AID 1230;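 active = signal enhancement of 30% or more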;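 also: luminescence tracks abundance of the self-degrading MDM2-luciferase fusion protein; higher signal means inhibition of MDM2 E3 ligase activity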
# Target sequence (Q00987 whole entry, looked up, the tested form may be a part): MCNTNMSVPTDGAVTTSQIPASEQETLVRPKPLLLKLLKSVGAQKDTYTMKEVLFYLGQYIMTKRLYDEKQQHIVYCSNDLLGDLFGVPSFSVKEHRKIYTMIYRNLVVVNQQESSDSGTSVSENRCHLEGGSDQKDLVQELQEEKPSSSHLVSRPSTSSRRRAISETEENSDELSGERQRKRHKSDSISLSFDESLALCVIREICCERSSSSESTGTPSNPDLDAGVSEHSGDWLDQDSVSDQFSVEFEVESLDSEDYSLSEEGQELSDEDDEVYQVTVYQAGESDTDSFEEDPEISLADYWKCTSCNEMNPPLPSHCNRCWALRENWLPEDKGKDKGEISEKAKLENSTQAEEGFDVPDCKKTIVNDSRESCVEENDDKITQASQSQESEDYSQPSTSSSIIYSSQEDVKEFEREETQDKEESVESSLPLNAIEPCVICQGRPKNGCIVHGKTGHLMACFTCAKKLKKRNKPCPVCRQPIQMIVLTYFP
#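 Assay system: stable mammalian line carrying autodegrading MDM2–luciferase fusion reporter; amount: 2000 cells seeded into each well; buffer or medium: DMEM; benchmarks: plate control and blank wells; signal: luciferase luminescence; timing: 2 h compound exposure at 37 °C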
# RAM network inh – yeast RAM network inhibition; inhibition, % at 50 µM; actives 1.8% (n = 190,000); S. cerevisiae dse1pr::URA3 reporter, 5-FOA growth OD615, 2 d; analog-sensitive cbk1-as2 kinase mutant strain; AID 868;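 active = inhibition above a set limit, 3 SD over mean compound inhibition, cut at about 8.4% in these data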;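 also: 0% = DMSO-only wells with no growth and 100% = 10 µM 1-NA-PP1 full growth; inhibition rescues growth on 5-FOA so higher OD means more RAM inhibition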
# * marks the source's active call; other numbers are inactive results; ? = inconclusive; . = no result shown. Most compounds without a hit are left out; they make up all but 4% or so of the library.
SMILES,Yeast life ext,INS promoter inh,BB579 growth dn,Measles CPE,MDM2 E3 inh,RAM network inh
Cc1cc(C)n(-c2nc3c(c(=O)n(C)c(=O)n3C)n2CC(O)COc2ccccc2C)n1 (stereo not drawn),.,77*,.,.,.,.
Cc1[nH][nH]c(=O)c1C(c1cc2c(cc1Br)OCO2)c1c(C)[nH][nH]c1=O,.,67*,.,.,-6,0
CCNCc1ccccc1OCc1ccccc1,.,0,.,.,-7,1
O=C(CN1C(=O)C2C3c4ccccc4C(c4ccccc43)C2C1=O)Nc1ccccc1C(=O)O (stereo not drawn),5,.,-41,6,4,8
COc1ccc(C(=O)N/N=C/c2cn[nH]c2-c2ccc(OC)cc2OC)cc1,1,66*,-2,21,12,3
COC(=O)c1ccc(COc2cc(O)c3c(c2)OC(C)(C)CC3=O)cc1,0,-175,-66,1,-13,10*
O=C(O)[C@H]1CCCC[C@H]1C(=O)NCCNC(=O)[C@@H]1CCCC[C@@H]1C(=O)O,1,100*,-47,4,-8,1
Cc1nc2cc(NC(=O)N(C)c3ccc4ccccc4c3)ccc2o1,-21,71*,-33,2,-20,0
COc1ccccc1OCCCCOc1ccccc1C(C)=O,-7,-13,-23,6,.,0
Cc1cc2c3c(ccc(C)c3n1)N=CN2c1ccccc1,-5,81*,24,5,8,2
NC(=O)[C@@H]1CCCN1Cc1nc(Cc2ccccc2Cl)no1,.,.,.,.,-9,2
C=C1[C@@H](OC(C)=O)CC[C@]2(C)[C@@H]1C[C@@H]1C[C@H](OC(C)=O)C(C)=C([C@@H](OC(C)=O)[C@@H]2OC(C)=O)C1(C)C,.,.,.,.,1,.
O=C(Nc1ccc(Cl)cc1)N1CC=CCC1,-10,63*,-29,9,-22,0
Cc1ccc(SC(c2ccc(C)cc2)C(Cn2cncn2)C(=O)c2ccccc2)cc1 (stereo not drawn),1,-11,-21,5,-16,11*
Cc1ccc(NC(=S)Nc2ccc(OC(F)F)c(Cl)c2)cc1Cl,-4,.,-36,7,4,3
CN(C)CCNc1cnn(-c2ccccc2)c(=O)c1Cl,.,.,.,.,-5,2
CCOC(=O)C1=C(NC(=S)NC(=O)c2ccccc2)c2ccccc2CC1(C)CC (stereo not drawn),6,-58,-41,25,-5,11*
O=C(NC(=S)Nc1ccc(S(=O)(=O)Nc2nccs2)cc1)c1ccc(F)c(F)c1,-1,.,12,30*,-9,0
Cc1cc(C)c2c(=O)[nH]c(SCC(=O)c3ccc(F)c(C)c3)nc2n1,.,.,.,.,5,4
C=CCc1c(NCCO)nc(C)[nH]c1=O,.,-13,.,.,-3,1
Cn1c(=O)c(C(=O)COC(=O)c2cc(C(F)(F)F)nc3ccccc23)c(N)n(Cc2ccccc2)c1=O,0,-40,-36,7,.,4
Clc1ccc(CSc2cc3c(nn2)-c2ccccc2CC3)cc1,-2,-26,-43,9,-7,10*
COc1cccc(C2NC(=O)NC(C)=C2C(=O)Nc2cccc(C)c2C)c1 (stereo not drawn),-22,.,-18,2,-8,2
O=c1[nH]c(=O)n(Cc2ccco2)c2c1C(C(F)(F)F)(C(F)(F)F)N=C(c1ccc(F)cc1)N2,2,36,-63,15,-16,8.8*
Cc1ccc(Cl)c(OC(=O)Cn2cnc3c2c(=O)n(C)c(=O)n3C)c1,.,.,.,.,21,0
SMILES,Yeast life ext,INS promoter inh,BB579 growth dn,Measles CPE,MDM2 E3 inh,RAM network inh
O=C(NCc1ccc(F)cc1)c1ccccc1OCc1ccccc1,-4,-39,0,7,-3,10*
Oc1c(Br)cc(Br)cc1/C=N/c1nc2c(s1)CCCC2,-15,.,99*,6,-8,-1
CCCCC(=O)NS(=O)(=O)c1ccc(N=NN(CC)CC)cc1,.,.,.,.,0,1
O=C(N/N=C1\CCCc2c1[nH]c1ccc([N+](=O)[O-])cc21)c1ccncc1,5,.,-17,8,-16,8.4*
COc1ccc(S(=O)(=O)N2CCOC2CNC(=O)C(=O)NCCc2c[nH]c3ccccc23)cc1C (stereo not drawn),0,-100,-9,5,.,3
Cc1cc(Br)ccc1OCC(=O)NNC(=O)c1cnccn1,-5,-200,-1,37*,6,0
CC1=C(C(=O)NCc2ccccn2)C2(CCC(C)CC2)OC1=O (stereo not drawn),21,.,-50,3,-8,1
O=C(CC(NC(=O)c1ccccc1Cl)c1ccccc1)NCCc1ccc(Cl)cc1 (stereo not drawn),-3,.,-9,41*,-9,2
COc1ccc(/C=N/NC(=O)CSc2nnc(CCCc3ccc(OC)c(C)c3)o2)cc1,-1,34,-37,2,-1,10*
COc1ccc(CC(=O)NNC(=O)CSc2nnc(Cc3ccc(OC)cc3)n2-c2ccccc2)cc1,-2,71*,-12,17,-2,1
Clc1ccc(CSc2ccc(-c3ccccn3)nn2)cc1,.,0,.,.,-4,1
Cc1ccccc1Cc1c(C)nc2c(C(=O)NCc3ccco3)cnn2c1C,-10,.,-46,3,-11,10*
O=C(C1CC1c1ccccc1)N1CCN(c2cccc(Cl)c2)CC1 (stereo not drawn),-9,.,-80,2,.,9.5*
COc1ccc(-c2nc(NC(=O)c3ccc(OCC(=O)N4CCOCC4)c(OC)c3)sc2C)cc1,-1,25,-14,12,2,9.0*
Cc1cc(=O)[nH]c2c1c(C)nn2-c1ccccc1,.,61*,-31,11,-7,1
O=C(Nc1ccc2c(c1)OCO2)C1CC(c2ccc(Cl)cc2)=NO1 (stereo not drawn),-4,-37,-12,40*,1,5
COc1cc(C2Nc3ccc4ncccc4c3C3=C2C(=O)CCC3)cc(OC)c1OC (stereo not drawn),.,.,.,.,5,1
CCOC(=O)C1CCCN(Cc2c(F)cccc2Cl)C1 (stereo not drawn),1,67,-3,11,-12,1
CC(=O)n1nc(-c2ccc(Cl)cc2)nc1NCc1ccco1,-9,14,7,13,-15,2
C/C(=N\NC(=O)c1ccc(NS(=O)(=O)c2cccs2)cc1)c1ccc(O)cc1O,.,.,.,.,-5,.
CCOC(=O)N1CCN(Cc2ccc(O)c3ncccc23)CC1,.,.,.,.,0,0
C=CCn1c(SCC(=O)c2ccc(OC)cc2)nnc1-c1cc2cccc(OC)c2o1,-9,5,-35,18,5,11*
O=C(COc1ccc(Cl)cc1)NCc1nnc(SCC(=O)Nc2ccccc2F)o1,.,-20,.,.,-12,3
Cc1nnc(SCCCN2C(=O)c3ccccc3C2=O)o1,8,.,-23,9,-28,1
CCOC(=O)c1nnn(-c2nonc2-n2cccc2)c1CCl,55*,19,-21,22,-25,1
CN(C(=O)c1ccncc1)c1nnc(-c2cnccn2)s1,-5,-11,11,32*,-8,0
CCc1nnc(SCC(=O)Nc2ccc3c(c2)OCO3)o1,-12,68*,-28,8,-33,0

# Compound activity as filed in PubChem BioAssay.
